From ChEMBL document CHEMBL1932969, “Acyl derivatives of boswellic acids as inhibitors of NF-κB and STATs” (Bioorg Med Chem Lett, 2012)
Calls of active or inactive are those of the source. The calls are words filed in the database; no cut-off is given here.

Legend:
[1] = target: T1, Signal transducer and activator of transcription 6 (Homo sapiens) (UniProt P42226); experiment: Inhibition of STAT6 Tyr641 phosphorylation in p53-deficient human HL60 cells at 20 to 50 uM after 6 hrs by Western blot analysis; type: cell-based; details: HL-60
T1 sequence (whole entry): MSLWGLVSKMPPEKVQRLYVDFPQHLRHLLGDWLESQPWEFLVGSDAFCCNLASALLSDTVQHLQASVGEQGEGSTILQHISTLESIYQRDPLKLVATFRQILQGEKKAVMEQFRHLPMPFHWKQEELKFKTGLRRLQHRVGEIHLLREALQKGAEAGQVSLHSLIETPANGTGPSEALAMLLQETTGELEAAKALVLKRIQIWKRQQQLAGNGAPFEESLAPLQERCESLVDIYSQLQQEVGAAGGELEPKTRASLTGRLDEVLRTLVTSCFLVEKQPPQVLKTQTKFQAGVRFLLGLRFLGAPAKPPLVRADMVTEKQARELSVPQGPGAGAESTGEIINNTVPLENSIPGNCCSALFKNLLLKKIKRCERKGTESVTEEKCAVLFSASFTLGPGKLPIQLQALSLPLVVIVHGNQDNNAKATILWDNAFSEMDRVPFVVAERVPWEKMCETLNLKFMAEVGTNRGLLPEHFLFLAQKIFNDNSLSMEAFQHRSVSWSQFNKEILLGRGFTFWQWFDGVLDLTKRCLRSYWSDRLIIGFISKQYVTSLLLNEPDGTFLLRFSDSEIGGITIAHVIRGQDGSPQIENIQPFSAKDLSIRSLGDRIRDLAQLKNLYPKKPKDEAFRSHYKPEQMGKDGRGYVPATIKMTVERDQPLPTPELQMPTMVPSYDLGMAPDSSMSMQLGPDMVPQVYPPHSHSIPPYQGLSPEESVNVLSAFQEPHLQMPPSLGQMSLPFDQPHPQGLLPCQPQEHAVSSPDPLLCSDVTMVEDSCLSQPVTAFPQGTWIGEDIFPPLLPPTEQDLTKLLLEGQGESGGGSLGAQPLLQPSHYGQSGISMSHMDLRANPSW

[2] = test system: HL-60; experiment: Induction of apoptosis in p53-deficient human HL60 cells assessed as apoptotic cells at 50 uM after 6 hrs by FITC-conjugated annexinV/PI-based flow cytometric analysis (reference value: 5 %); type: functional
Outline: (§1)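 HL-60 cells incubated with each analog at 50 µM for 6 h, stained with annexin V-FITC/propidium iodide and analysed by flow cytometry. Lower right quadrant is apoptotic, upper right post-apoptotic, upper left necrotic. Three experiments, with representative dot plots shown.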

[3] = test system: HL-60; experiment: Inhibition of NF-kappaB p50 subunit protein expression in p53-deficient human HL60 cells at 50 uM after 6 hrs by Western blot analysis; type: cell-based
Outline: (§2)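 HL-60 cells treated with or without compound (20 and 50 µM) for 6 h. Total cell lysates (70 µg protein) are run on 10% SDS–PAGE and immunoblotted for NF-κB p50 and p65.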

[4] = test system: HL-60; experiment: Induction of necrosis in p53-deficient human HL60 cells at 50 uM after 6 hrs by FITC-conjugated annexinV/PI-based flow cytometric analysis; type: functional, cell-based; outline: as §1
[5] = test system: HL-60; experiment: Induction of apoptosis in p53-deficient human HL60 cells assessed as DNA fragmentation at 50 uM after 6 hrs by agarose gel electrophoresis; type: functional, cell-based
Outline: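 2 × 10⁶ HL-60 cells treated with derivatives at 50 µM for 6 h, then scored for an apoptotic DNA ladder of 180–200 bp fragments or multiples. The positive control is 4 µM camptothecin for 6 h.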

[6] = test system: HL-60; experiment: Induction of apoptosis in p53-deficient human HL60 cells at 50 uM after 6 hrs by FITC-conjugated annexinV/PI-based flow cytometric analysis; type: functional; outline: as §1
[7] = test system: HL-60; experiment: Inhibition of STAT3beta protein expression in p53-deficient human HL60 cells at 20 to 50 uM after 6 hrs by Western blot analysis; type: cell-based
[8] = target: Transcription factor p65 (Homo sapiens) (UniProt Q04206); experiment: Inhibition of NF-kappaB p65 subunit protein expression in p53-deficient human HL60 cells at 20 uM after 6 hrs by Western blot analysis; type: cell-based; details: HL-60; outline: as §2
[9] = target: Signal transducer and activator of transcription 3 (Homo sapiens) (UniProt P40763); experiment: Inhibition of STAT3 Ser727 phosphorylation in p53-deficient human HL60 cells at 20 to 50 uM after 6 hrs by Western blot analysis; type: cell-based; details: HL-60
[10] = test system: HL-60; experiment: Induction of apoptosis in p53-deficient human HL60 cells assessed as post-apoptotic cells at 50 uM after 6 hrs by FITC-conjugated annexinV/PI-based flow cytometric analysis (reference value: 1 %); type: functional; outline: as §1
[11] = test system: DU-145; experiment: Anticancer activity against human DU145 cells assessed as growth inhibition at 50 uM after 48 hrs by SRB assay; type: functional; details: DU-145, 48 h, read-out: GI
Outline: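 Cells exposed to test compounds at 50 µM for 48 h. Read-out is percent growth inhibition, with SEM given. 5-Fluorouracil and adriamycin serve as reference agents.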

Signal transducer and activator of transcription 3 (Homo sapiens), sequence (P40763 whole entry): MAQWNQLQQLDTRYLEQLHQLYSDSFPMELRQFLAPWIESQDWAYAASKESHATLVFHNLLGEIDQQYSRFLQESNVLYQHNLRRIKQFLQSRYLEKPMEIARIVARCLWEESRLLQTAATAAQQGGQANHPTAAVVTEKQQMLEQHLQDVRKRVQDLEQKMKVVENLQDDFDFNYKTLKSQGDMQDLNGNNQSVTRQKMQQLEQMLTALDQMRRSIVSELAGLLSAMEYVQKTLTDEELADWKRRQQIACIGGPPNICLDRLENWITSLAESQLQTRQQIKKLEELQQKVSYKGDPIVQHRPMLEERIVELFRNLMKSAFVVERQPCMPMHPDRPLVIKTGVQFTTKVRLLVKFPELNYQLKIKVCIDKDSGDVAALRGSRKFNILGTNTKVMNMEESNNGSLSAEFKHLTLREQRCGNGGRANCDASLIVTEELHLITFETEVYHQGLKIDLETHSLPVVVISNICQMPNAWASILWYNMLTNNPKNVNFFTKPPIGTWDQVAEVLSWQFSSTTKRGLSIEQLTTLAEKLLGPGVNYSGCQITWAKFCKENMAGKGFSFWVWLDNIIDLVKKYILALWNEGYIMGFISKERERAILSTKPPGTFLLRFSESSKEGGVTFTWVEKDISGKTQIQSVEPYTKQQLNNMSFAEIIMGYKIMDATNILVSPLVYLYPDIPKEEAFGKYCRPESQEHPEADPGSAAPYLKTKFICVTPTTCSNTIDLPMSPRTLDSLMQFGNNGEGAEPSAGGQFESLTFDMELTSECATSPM
Transcription factor p65 (Homo sapiens), sequence (Q04206 whole entry): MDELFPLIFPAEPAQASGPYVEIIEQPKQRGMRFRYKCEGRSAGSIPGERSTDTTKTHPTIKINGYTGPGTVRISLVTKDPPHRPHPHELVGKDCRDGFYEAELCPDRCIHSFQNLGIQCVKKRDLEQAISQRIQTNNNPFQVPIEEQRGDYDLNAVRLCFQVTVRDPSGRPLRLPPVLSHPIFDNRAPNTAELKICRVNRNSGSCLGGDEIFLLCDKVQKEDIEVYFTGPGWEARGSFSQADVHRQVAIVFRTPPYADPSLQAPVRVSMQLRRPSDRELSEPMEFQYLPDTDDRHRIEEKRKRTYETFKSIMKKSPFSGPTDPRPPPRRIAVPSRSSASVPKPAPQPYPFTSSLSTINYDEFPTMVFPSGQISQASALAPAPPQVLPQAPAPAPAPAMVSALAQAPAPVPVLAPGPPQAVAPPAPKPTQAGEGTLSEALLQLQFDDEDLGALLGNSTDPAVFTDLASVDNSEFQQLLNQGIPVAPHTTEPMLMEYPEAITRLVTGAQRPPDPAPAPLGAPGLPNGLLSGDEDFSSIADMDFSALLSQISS

inhibition [1]: Active | inhibition [8]: 90% | inhibition [9]: Active
Structure (SMILES): CCCC(=O)O[C@@H]1CC[C@@]2(C)[C@@H](CC[C@]3(C)[C@@H]2C(=O)C=C2[C@@H]4[C@@H](C)[C@H](C)CC[C@]4(C)CC[C@]23C)[C@@]1(C)C(=O)O
Activity [2]: 32% | inhibition [3]: Active | Activity [4]: inactive | Activity [5]: Active | Activity [6]: 80% | inhibition [7]: Active | Activity [10]: 48% | inhibition of growth at 50 µM [11]: 93%
